Jurkat NFkB inh: inhibitors of the PMA/ionomycin-induced NF-kB reporter in Jurkat cells; PMA/ionomycin-induced NF-kB luciferase reporter, luminescence; inhibition, % at 4 µM; 330,000 tested, 0.53% active; AID 435003; in the data active = inhibition above about 50%
GalR3 antag: antagonists of human GalR3 | inhibition, % at 3 µM | AID 651719 | 360,000 tested, 0.44% active | HEK293 GalR3-CNG cAMP membrane potential fluorescence; galR3 body fused to GalR1 C-terminus;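 active = inhibition above the screen-wide average plus 3 SD, cut at about 13% in these data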;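 note: forskolin and galanin both at EC90 stimulate the cells; cAMP rise reported by CNG channel membrane potential dye signal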
Target sequence (O60755 1-299 limits assumed): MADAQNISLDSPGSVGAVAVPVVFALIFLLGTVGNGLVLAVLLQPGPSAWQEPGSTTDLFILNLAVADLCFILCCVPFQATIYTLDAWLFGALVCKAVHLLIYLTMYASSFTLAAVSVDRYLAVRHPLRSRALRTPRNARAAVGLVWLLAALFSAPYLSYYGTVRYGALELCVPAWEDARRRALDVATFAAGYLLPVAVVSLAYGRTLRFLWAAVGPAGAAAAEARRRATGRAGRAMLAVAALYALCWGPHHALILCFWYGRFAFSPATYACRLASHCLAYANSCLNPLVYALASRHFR
NR2E3 ag-1: NR2E3 (human) agonism; inhibition of corepressor binding, % at 4.78 µM; GST-NR2E3/biotin-RetCOR TR-FRET, 1536-well; Q9Y5X4; AID 2300; 320,000 tested, 0.12% active;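 active = percent inhibition above the cutoff of mean plus 3 SD of all tested compounds, set per screening campaign, cut at about 20% in these data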
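System: GST-tagged NR2E3 plus biotinylated RetCOR corepressor; Amount: 1.35 nM GST-tagged NR2E3 final; Dosing: single nominal compound dose of 4.8 µM; Schedule: 5 h incubation at 4 °C; Technique: TR-FRET with europium anti-GST and streptavidin-D2, 340 nm excitation; Controls: biotin wells as high control, 0.6% DMSO wells as low control.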
GASC-1 inh: human JMJD2C demethylase inhibition; Q9H3R0; GST-JMJD2C(1-420) H3K9me3 demethylation, DELFIA europium; inhibition, % at 2.35 µM; 330,000 tested, 0.069% active;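 active = more than half of a compound's replicate wells show inhibition beyond 50%, single wells judged on their own value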;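 note: signal counts dimethyl H3K9 product captured on neutravidin plate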
Target sequence (Q9H3R0 1-420 limits assumed): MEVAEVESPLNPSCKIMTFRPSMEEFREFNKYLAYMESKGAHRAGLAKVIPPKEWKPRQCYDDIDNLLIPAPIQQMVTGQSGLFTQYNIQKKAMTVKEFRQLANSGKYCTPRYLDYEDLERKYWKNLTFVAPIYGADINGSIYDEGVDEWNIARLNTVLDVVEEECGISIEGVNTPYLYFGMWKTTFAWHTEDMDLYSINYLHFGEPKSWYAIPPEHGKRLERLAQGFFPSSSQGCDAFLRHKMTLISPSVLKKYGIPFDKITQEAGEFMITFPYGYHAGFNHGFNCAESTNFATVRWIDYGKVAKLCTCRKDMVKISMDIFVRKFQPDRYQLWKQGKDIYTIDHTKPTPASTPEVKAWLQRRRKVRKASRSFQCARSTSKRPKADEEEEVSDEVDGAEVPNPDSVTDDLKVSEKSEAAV
NR2E3 ag-2: activates human NR2E3 receptor; CHO-S Gal4-NCOR/VP16-NR2E3 two-hybrid, luciferase; inhibition of corepressor binding, % at 3.98 µM; 360,000 tested, 0.35% active; AID 602229; Q9Y5X4;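 active = inhibition above the mean of all tested compounds plus 3 SD, cut at about 70% in these data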;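 note: higher means lower luciferase signal from less NR2E3 corepressor binding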
697 NFkB inh: inhibitors of the PMA/ionomycin-induced NF-kB reporter in 697 B cells; 697 B-cell NF-kB luciferase reporter, 16 h; 330,000 tested, 0.33% active; inhibition, % at 4 µM; in the data active = inhibition above about 35%
697 NFkB conf: lowers PMA/ionomycin-induced NF-kB signal in 697 B cells; shares compounds with 697 NFkB inh; 697 B-cell NF-kB luciferase, 16 h; inhibition, % at 4 µM; 2,000 tested, 35% active; AID 449746; in the data active = inhibition mostly above about 28%, no sharp cut-off; inactive = mostly below about 22%
Large screens that a line does not name were inactive (follow-up assays come after a bar, where shown). Compounds with a hit are over-represented: about 1.5% of the library has one in this group of screens.

CCCc1c(NC(=O)Nc2ccc(F)cc2)cnn1-c1ccccc1	none | 697 NFkB conf inactive
Cc1nnc2ccc(-c3ccc(NS(=O)(=O)c4ccccc4)cc3)nn12	697 NFkB inh 37.5 (no result: NR2E3 ag-1, GASC-1 inh) | 697 NFkB conf inactive
COc1ccc(-n2c(-c3ccc(Br)cc3)c[n+]3c2CCc2ccccc2-3)cc1	697 NFkB inh 101.1 | 697 NFkB conf 47.0
CC(=O)c1c(-c2ccccc2)c2cc(Cl)ccc2[nH]c1=O	697 NFkB inh 36.2 | 697 NFkB conf inactive
CC(C)(CSc1ncccn1)NS(=O)(=O)c1ccccc1	697 NFkB inh 39.3 | 697 NFkB conf inactive
Cc1ccc(CSc2nnc(SCC(=O)N/N=C/C=C/c3ccccc3[N+](=O)[O-])s2)cc1	697 NFkB inh 65.8 | 697 NFkB conf 55.4
CCCCCCCCCCCCCCCCn1cc[n+](CC(C)=O)c1	none (no result: Jurkat NFkB inh, GalR3 antag, NR2E3 ag-1, GASC-1 inh, 697 NFkB inh)
CC(=O)/C(C#N)=C1\NC(=O)C(Cc2cc(Cl)ccc2Cl)S1 (stereo not drawn)	none | 697 NFkB conf inactive
NC(c1csc(NC(=O)Nc2ccc(OC(F)(F)F)cc2)n1)C1CCCCC1 (stereo not drawn)	none (no result: Jurkat NFkB inh, NR2E3 ag-1, GASC-1 inh, 697 NFkB inh)
COc1cc(OC)cc(-c2nnc(Nc3nc4c(F)cccc4s3)o2)c1	697 NFkB inh 39.1 | 697 NFkB conf inactive
CC(=O)N(/N=C1\Sc2ccccc2C1=O)c1ccccc1C	none
CCOC(=O)C1CCN(C(=O)COC(=O)c2ccc(=O)n(Cc3ccccc3)n2)CC1	none
CCOC(=O)C1=C(N)n2c(s/c(=C\c3cccnc3)c2=O)=C(C(=O)OC)C1c1cccnc1 (stereo not drawn)	697 NFkB inh 37.2 | 697 NFkB conf inactive
Cc1cc(C)cc(CC(=O)N2CCC2(C)C(=O)NS(=O)(=O)c2ccc(Br)cc2)c1 (stereo not drawn)	none (no result: Jurkat NFkB inh, NR2E3 ag-1, GASC-1 inh, 697 NFkB inh)
Fc1ccc(-c2noc(-c3ccc4c(c3)CCO4)n2)cc1	none | 697 NFkB conf inactive
CCCCC(=O)N(C)c1c(C)nc2ccc(C(=O)N3CCN(C(=O)c4ccco4)CC3)cn12	none (no result: Jurkat NFkB inh, NR2E3 ag-1, GASC-1 inh, 697 NFkB inh)
COc1ccc(CCN(CC(=O)NC(C)(C)C)C(=O)Cn2nnc(-c3ccc(C)o3)n2)cc1OC	none
Cc1cc(OCc2cc(C(=O)NC3CCC3)no2)cc(C)c1Cl	none (no result: GalR3 antag)
COc1ccc(S(=O)(=O)NC2CC(=O)N(c3ccccc3)C2)cc1C (stereo not drawn)	none
S=C1NCC(c2ccccc2)S1 (stereo not drawn)	none (no result: Jurkat NFkB inh, NR2E3 ag-1, GASC-1 inh, 697 NFkB inh)
COc1cccc(-c2nc(-c3ccccc3)no2)c1	none | 697 NFkB conf inactive
O=C(Nc1ccc2ccccc2n1)c1ccccc1Cl	none | 697 NFkB conf inactive
Cc1cccc2nc(-c3ccco3)c(Nc3ccccc3)n12	none
Cn1c(=N)n(CC(=O)c2ccc(Br)cc2)c2ccccc21	none | 697 NFkB conf inactive
COc1ccc(CCC(=O)NC2CCC(C)CC2)cc1 (stereo not drawn)	none
CNC(=O)COC(=O)c1cccnc1SC	697 NFkB inh 35.3 | 697 NFkB conf inactive
O=C(CCC(=O)N1CCN(c2ccc(F)cc2)CC1)c1ccc(Cl)cc1	none
COc1ccc(C(=O)c2ccc(OC)c(OC)c2)cc1OC	none
Cc1c(NC(=O)CSc2nnc3c4ccccc4n(CCc4ccccc4)c3n2)c(=O)n(-c2ccccc2)n1C	none | 697 NFkB conf inactive
COc1ccc(OC)c(-c2nn(-c3ccccc3)cc2C(=O)NCC(c2ccco2)N2CCCC2)c1 (stereo not drawn)	none
Cc1[nH]c2ccccc2c1/C=N/Nc1nc(Nc2ccccc2)nc(N2CCOCC2)n1	697 NFkB inh 48.7 | 697 NFkB conf 54.8
NC1=NC(=O)C(Cc2cc(Cl)ccc2Cl)S1 (stereo not drawn)	none
COC(=O)C1=C[C@@H](C(=O)OC)C2C3=C(C(=O)C24CCCCC4)[C@H](C)n2c(=O)n(-c4ccccc4)c(=O)n2[C@@H]3C1 (stereo partly drawn)	697 NFkB inh 38.1 | 697 NFkB conf inactive
Cc1ccc(/C=C/c2nnc(-c3cccc(C)c3)o2)cc1	none
CC(=O)/C(C#N)=C1\NC(=O)C(Cc2ccc(F)cc2)S1 (stereo not drawn)	none
Clc1ccc(-c2cn3cc(Cl)ccc3n2)cc1	none | 697 NFkB conf inactive
Cc1cc(F)ccc1NC(=O)Nc1ccc2c(c1)OCO2	none
CCOc1ccc(-c2cc(CCCC(=O)NCc3ccco3)no2)cc1	697 NFkB inh 57.3 (no result: GalR3 antag) | 697 NFkB conf 46.0
O=C(CSc1ncnc2ccccc12)Nc1ccc2c(c1)OCCO2	none
Cc1ccc(N=Nc2ccc(O)cc2)c(Br)c1	none | 697 NFkB conf inactive
C=CCOc1cccc(C2C(C(=O)c3ccc(C)o3)=C(O)C(=O)N2Cc2ccncc2)c1 (stereo not drawn)	none
COc1ccc(Cl)cc1CC1(C)C(=O)Nc2ccc(S(=O)(=O)NC3CCCCC3)cc21 (stereo not drawn)	none (no result: Jurkat NFkB inh, NR2E3 ag-1, GASC-1 inh, 697 NFkB inh)
COc1ccccc1NC(=O)CSc1nnc(CC(=O)Nc2ccccc2F)n1C	none
Cc1cc(OCc2cc(C(=O)N3CCN(CC4CC4)CC3)no2)cc(C)c1Cl	none (no result: GASC-1 inh)
Cc1ccc(CN2CCC(CNC(=O)C3CCCN(c4ncnc5c4nc4n5CCCCC4)C3)CC2)cc1 (stereo not drawn)	none
CCCCN(CCCC)Cc1cc(=O)oc2cc(OC)c(Cl)cc12	none (no result: Jurkat NFkB inh, NR2E3 ag-1, GASC-1 inh, 697 NFkB inh)
O=C(CN1C(=O)c2ccccc2S1(=O)=O)c1ccc(Cl)cc1Cl	697 NFkB inh 73.6 | 697 NFkB conf 73.9
COc1ccccc1NC(=O)N1CCN(c2ccc3nnc(-c4ccc(F)cc4)n3n2)CC1	697 NFkB inh 35.1 | 697 NFkB conf inactive
Cc1sc(NC(=O)c2ccco2)c(C(c2cccnc2)N2CCC(C)CC2)c1C (stereo not drawn)	697 NFkB inh 35.7 | 697 NFkB conf inactive
CN(C)c1ccccc1C(=O)c1ccccc1N(C)C	none
O=C(/C=C/Nc1ccccc1F)c1cccs1	none | 697 NFkB conf inactive
Cc1ccc(OCc2nc(-c3ccccn3)no2)c(Br)c1	none
COc1ccc(C=C(C(C)=O)C(C)=O)cc1OC	697 NFkB inh 42.7 | 697 NFkB conf 30.3
O=C(Nc1ccc(N2CCCC2)cc1)c1cccc(F)c1	none | 697 NFkB conf inactive
Oc1[nH]c2ccccc2c1N=Nc1nc(Nc2ccccc2)nc(N2CCOCC2)n1	697 NFkB inh 53.2 | 697 NFkB conf 52.0
O=C(O)CCSc1ncnc2sc(-c3ccccc3)cc12	697 NFkB inh 80.7 | 697 NFkB conf 62.5
CCN1CCN(C(c2cccnc2)c2c(NC(=O)c3ccco3)sc(C)c2C)CC1 (stereo not drawn)	none (no result: GASC-1 inh)
CC(=O)c1cccc(NC(=O)c2ccc(NS(C)(=O)=O)cc2)c1	none
COc1cc(-c2nc3n(n2)C(c2ccncc2)C2=C(CCCC2=O)N3)cc(OC)c1OC (stereo not drawn)	none
Cn1nc(C(F)(F)F)c(/C=N/OC(=O)c2ccccc2)c1SCc1ccc(Cl)cc1	none

Screening data as filed in PubChem.
